The subject of assay [1] is Calu-6. The assay is described as follows: Antitumor activity against human Calu-6 cells xenografted in RH-rnu/rnu athymic rat assessed as increased ratio of enlarged vessels with >100 uM diameter in tumor at 0.2 mg/kg, po administered for 14 days by H33342 dye based fluorescence microscopic analysis relative to control. It is filed as functional. To be noted: time 14 day. The procedure, abridged:
(§1)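 Calu-6 tumor-bearing athymic rats, three per group, received oral drug at 0.2 or 1 mg/kg or vehicle on days 0-13. They were killed 1 min after i.v. H33342 at 20 mg/kg on day 13. 10 µm cryosections were cut from five tumor levels at least 200 µm apart and examined under UV epifluorescence. The major axis of fluorescent halos around vessels was measured by image analysis, with a Mann-Whitney test.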
(In xenograft studies the graft and the host belong to different species.)

A further assay deals with OVCAR-3. Briefly: Antitumor activity against human OVCAR-3 cells xenografted in gamma-irradiation induced RH-rnu/rnu athymic rat assessed as tumor growth inhibition at 1.0 mg/kg, po administered once daily for 2 weeks and measured on day 14 relative to control. It is filed as functional. To be noted: OVCAR-3, light or radiation study, 336 h, read-out: TGI. The procedure, abridged: (§2)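 Rats were γ-irradiated with 7 Gy whole body, and 24 h later received s.c. tumor cells. Fragments (20-30 mg) from ~1,500 mm3 tumors were then implanted s.c. into irradiated athymic rats. Oral dosing at 0.2 or 1 mg/kg or vehicle ran once daily for 2 weeks from day 0. Tumors were measured with calipers twice weekly (length×width²×0.5). TGI% was taken versus vehicle on day 14 (BxPC-3: day 13), with an unpaired t test on RTV.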

Assay [2] deals with Platelet-derived growth factor receptor beta (Homo sapiens, UniProt P09619). Briefly: Inhibition of PDGFR-beta phosphorylation in serum starved human NHDF cells incubated for 1 hr by immunoblotting analysis. Type of assay: cell-based. The procedure, abridged:
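Cells starved overnight in basic medium with 0.5% FBS, incubated 1 h with compound or 0.1% DMSO, then stimulated with human recombinant ligand for 5 min at 37°C. Lysates immunoprecipitated with receptor antibody and immunoblotted for phosphotyrosine. IC50 from nonlinear regression of percentage inhibition (n = 4).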

Assay [3] has as its system Calu-6. Briefly: Antitumor activity against human Calu-6 cells xenografted in RH-rnu/rnu athymic rat assessed as larger enclosed median lumen area by the halos in tumor by measuring vessel diameter at 0.2 mg/kg, po administered for 14 days by H33342 dye based fluorescence microscopic analysis. The settings on record: time 14 day. Type of assay: functional. The procedure, abridged:
as §1

The subject of a further assay is BXPC-3. Briefly: Antitumor activity against human BXPC-3 cells xenografted in gamma-irradiation induced RH-rnu/rnu athymic rat assessed as tumor growth inhibition at 1.0 mg/kg, po administered once daily for 2 weeks and measured on day 13 relative to control. To be noted: BXPC-3, light or radiation study, 336 h, read-out: TGI. Type of assay: functional. The procedure, abridged: as §2

Assay [4] has as its system Calu-6. Briefly: Antitumor activity against human Calu-6 cells xenografted in RH-rnu/rnu athymic rat assessed as capillary permeability in tumor measured on day 21 by DCE-MRI analysis. Type of assay: functional, cell-based.
Assay [5] deals with Calu-6. Briefly: Antitumor activity against human Calu-6 cells xenografted in RH-rnu/rnu athymic rat assessed as increased pericyte coverage at 0.2 mg/kg, po administered for 14 days by immunofluorescence staining analysis relative to control. It is filed as functional. The settings on record: time 14 day. The procedure, abridged:
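Calu-6 xenografted athymic rats were randomized at 273-275 mm3 and dosed orally for 2 weeks. Paraffin sections were double-stained with anti-CD31 and Cy3-anti-α-smooth muscle actin. Pericyte-associated endothelial cells were counted in six fields per tumor, with six tumors per group and Dunnett's test.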

The target of assay [6] is Mitogen-activated protein kinase 1 (Homo sapiens, UniProt P28482). The assay is described as follows: Inhibition of ERK2 phosphorylation in EGF-stimulated serum-starved human HUVEC cells by immunoblotting analysis. Type of assay: cell-based. For orientation: In western blotting, separated proteins are transferred to a membrane and probed.

Calls of active or inactive are those of the source. The rule behind the calls is not given here.

Sequence of Mitogen-activated protein kinase 1 (P28482 whole entry): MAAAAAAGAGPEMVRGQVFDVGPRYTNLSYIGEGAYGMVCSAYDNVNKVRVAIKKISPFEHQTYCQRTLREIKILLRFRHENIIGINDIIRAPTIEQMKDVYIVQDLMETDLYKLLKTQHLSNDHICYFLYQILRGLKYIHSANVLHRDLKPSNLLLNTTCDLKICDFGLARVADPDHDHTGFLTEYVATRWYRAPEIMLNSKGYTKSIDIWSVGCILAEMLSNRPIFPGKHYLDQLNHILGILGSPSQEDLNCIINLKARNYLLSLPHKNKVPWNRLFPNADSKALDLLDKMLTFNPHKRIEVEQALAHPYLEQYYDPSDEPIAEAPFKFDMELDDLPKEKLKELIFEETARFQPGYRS

What is called IC50 is the concentration at which inhibition is half-maximal. A low value points to higher potency. In the case of `COc1cc2nccc(Oc3ccc(NC(=O)Nc4cc(C)on4)c(Cl)c3)c2cc1OC` [TIVOZANIB], the results for the Activity in the assay on Calu-6 [1], in the assay with Calu-6 [3] and with Calu-6 [5] were 24.3%, 57.9 um and 29.6%, respectively. In addition, the inhibition in vivo at 1 mg/kg with OVCAR-3 worked out at 98.5%; in the assay on BXPC-3 it was 93.5%. Moreover, half-maximal inhibition in assay [2] (IC50) required […]. The result in the assay on Calu-6 [4] was inactive. Also, the inhibition entry in assay [6] is “inactive”.

(Values after ChEMBL document CHEMBL5661970 (Cancer Res, 2006).)
